Assay results published in ChEMBL document CHEMBL4138161, “Discovery of simplified sampangine derivatives as novel fungal biofilm inhibitors” (Eur J Med Chem, 2018).
Active and inactive are the calls of the source.

How the values were obtained:
Candida albicans [1] = assay: Antibiofilm activity against Candida albicans SC5314 cultured in RPMI 1640 media assessed inhibition of yeast-to-hypha morphological transition after 3 hrs; assay type: functional, organism-based
Method in brief: (§1)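 Hyphal induction in Lee's (pH 6.8), Spider, SLAD or RPMI 1640 medium with compound; morphology assessed by microscopy.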

Candida albicans [2] = assay: Antifungal activity against fluconazole-resistant Candida albicans isolate Chang7 clinical isolate after 24 hrs by spectrophotometric analysis; assay type: functional; settings: isolate Chang7, 24 h
Method in brief: (§2)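 Broth microdilution (MIC80) against fluconazole-resistant clinical C. albicans isolates from a Shanghai hospital. Strains were grown in YPD at 30 ℃. Compounds came from 6.4 mg/mL DMSO stocks and were tested over a concentration series on 5×10^3 CFU/mL inoculum in RPMI 1640 at 35 ℃ for 24 h. OD600 was read; MIC80 is the lowest concentration giving 80% growth inhibition. Done in triplicate.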

Candida albicans [3] = assay: Antibiofilm activity against Candida albicans SC5314 assessed down regulation of HWP1 gene at 0.4 ug/ml after 1 hr by qRT-PCR analysis; assay type: functional, organism-based
Method in brief: (§3)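 Biofilm grown in dishes with 0.4 µg/mL compound or DMSO control for 1 h; total RNA isolated and transcripts quantified by real-time RT-PCR. Normalized to 18S rRNA, expressed as fold change vs untreated SC5314. Mean ± SD of three independent experiments.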

Candida albicans [4] = assay: Antibiofilm activity against Candida albicans SC5314 assessed down regulation of CEK1 gene at 0.4 ug/ml after 1 hr by qRT-PCR analysis; assay type: functional, organism-based; method in brief: as §3
Candida albicans [5] = assay: Antibiofilm activity against Candida albicans SC5314 assessed inhibition of yeast-to-hypha morphological transition at 0.25 ug/ml after 3 hrs; assay type: functional, organism-based
Method in brief: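 Cells were induced to form hyphae in YPD with 10% (vol/vol) fetal bovine serum at 37°C for 3 h with compound. Cell morphology was then photographed. Strains were routinely grown beforehand in YPD at 30°C with shaking.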

Candida albicans [6] = assay: Antifungal activity against fluconazole-resistant Candida albicans isolate J38 clinical isolate after 24 hrs by spectrophotometric analysis; assay type: functional; settings: isolate J38, 24 h; method in brief: as §2
Nannizzia gypsea = assay: Antifungal activity against Microsporum gypseum Cmccfmza after 24 hrs by spectrophotometric analysis; assay type: functional
Method in brief: (§4)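 Broth microdilution in RPMI 1640, inoculum 5×10^3 CFU/mL, compounds from 6.4 mg/mL DMSO stocks, 35 ℃ for 24 h. Growth read as OD600; MIC80 taken as lowest concentration giving 80% growth inhibition. Triplicate.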

Candida albicans [7] = assay: Antibiofilm activity against Candida albicans SC5314 assessed as disruption of biofilm formation at 0.8 ug/ml after 24 hrs by scanning electron microscopic analysis; assay type: functional, organism-based
Method in brief: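 Biofilm SEM: cells adhered to poly-L-lysine-coated glass disks, 90 min static at 37°C; non-adherent cells removed, then grown in fresh RPMI 1640 with compound at 37°C for 24 h. Fixed in 2% glutaraldehyde in 0.15 M sodium cacodylate (pH 7.2) for 2 h, graded ethanol dehydration, dried 1 h, gold-coated and imaged by SEM.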

Candida albicans [8] = assay: Fungicidal activity against Candida albicans SC5314 assessed as reduction in colony forming units at 0.8 ug/ml after 48 hrs by time-kill assay; assay type: functional, organism-based
Method in brief: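 Time-kill: overnight cells PBS-washed, resuspended in RPMI 1640 at 1×10^6 cells/mL with compound, shaken at 200 rpm at 30 ℃. At set time points, dilutions plated on YPD agar and colonies counted after 48 h at 30 ℃. Three independent runs.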

Trichophyton rubrum = assay: Antifungal activity against Trichophyton rubrum Cmccftla after 24 hrs by spectrophotometric analysis; assay type: functional; method in brief: as §4
Caenorhabditis elegans = assay: Toxicity in Caenorhabditis elegans AU37 at 6.25 to 100 ug/ml after 2 days; assay type: organism-based; settings: in vivo, 48 h
Method in brief: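 Nematodes placed in medium containing a range of compound concentrations, held at 25 ℃ for 2 d, checked daily and photographed on day 2.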

CAPAN-1 = assay: Cytotoxicity against human Capan1 cells assessed as cell growth inhibition after 48 hrs by CCK8 assay; assay type: cell-based; settings: CAPAN-1, 48 h
Aspergillus fumigatus = assay: Antifungal activity against Aspergillus fumigatus 07544 after 24 hrs by spectrophotometric analysis; assay type: functional; settings: Aspergillus fumigatus, 07544, 24 h; method in brief: as §4
Cryptococcus neoformans = assay: Antifungal activity against Cryptococcus neoformans 32609 after 24 hrs by spectrophotometric analysis; assay type: functional; settings: Cryptococcus neoformans, 32609, 24 h; method in brief: as §4
Candida albicans [9] = assay: Antifungal activity against Candida albicans SC5314 after 24 hrs by spectrophotometric analysis; assay type: functional; settings: SC5314, 24 h; method in brief: as §4
Candida albicans [10] = assay: Antifungal activity against fluconazole-resistant Candida albicans clinical isolate 1010 after 24 hrs by spectrophotometric analysis; assay type: functional; settings: isolate 1010, 24 h; method in brief: as §2
Candida parapsilosis = assay: Antifungal activity against Candida parapsilosis 22019 after 24 hrs by spectrophotometric analysis; assay type: functional; settings: Lodderomyces parapsilosis, 22019, 24 h; method in brief: as §4
Candida albicans [11] = assay: Antibiofilm activity against Candida albicans SC5314 assessed down regulation of UME6 gene at 0.4 ug/ml after 1 hr by qRT-PCR analysis; assay type: functional, organism-based; method in brief: as §3
Candida albicans [12] = assay: Antibiofilm activity against Candida albicans SC5314 assessed down regulation of EAP1 gene at 0.4 ug/ml after 1 hr by qRT-PCR analysis; assay type: functional, organism-based; method in brief: as §3
Candida albicans [13] = assay: Antibiofilm activity against Candida albicans SC5314 assessed down regulation of CPH1 gene at 0.4 ug/ml after 1 hr by qRT-PCR analysis; assay type: functional, organism-based; method in brief: as §3
Candida albicans [14] = assay: Antibiofilm activity against Candida albicans SC5314 assessed down regulation of ALS3 gene at 0.4 ug/ml after 1 hr by qRT-PCR analysis; assay type: functional, organism-based; method in brief: as §3
Candida albicans [15] = assay: Antibiofilm activity against Candida albicans SC5314 assessed inhibition of yeast-to-hypha morphological transition at 0.5 ug/ml after 3 hrs; assay type: functional, organism-based
Method in brief: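 Yeast-to-hypha transition in YPD with 10% (v/v) FBS across compound concentrations; cell morphology photographed after 3 h at 37°C.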

Candida albicans [16] = assay: Antibiofilm activity against Candida albicans SC5314 assessed down regulation of RAS1 gene at 0.4 ug/ml after 1 hr by qRT-PCR analysis; assay type: functional, organism-based; method in brief: as §3
Candida albicans [17] = assay: Antibiofilm activity against Candida albicans SC5314 assessed inhibition of cellular surface hydrophobicity at 0.2 to 1.6 ug/ml incubated for 24 hrs; assay type: functional, organism-based
Method in brief: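 Biofilms treated with compound for 24 h were detached and resuspended in PBS to OD600 1.0. Suspension was vortexed with octane (4:1 by volume) for 3 min, then left 3 min at room temperature to separate. Aqueous-phase OD600 was compared with a no-octane control as (control − overlay)/control × 100%. Three replicates per group across three independent experiments.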

Candida albicans [18] = assay: Antibiofilm activity against Candida albicans SC5314 assessed down regulation of ECE1 gene at 0.4 ug/ml after 1 hr by qRT-PCR analysis; assay type: functional, organism-based; method in brief: as §3
Candida albicans [19] = assay: Antibiofilm activity against Candida albicans SC5314 cultured in Lee media assessed inhibition of yeast-to-hypha morphological transition after 3 hrs; assay type: functional, organism-based; method in brief: as §1
Candida albicans [20] = assay: Antibiofilm activity against Candida albicans SC5314 cultured in Spider media assessed inhibition of yeast-to-hypha morphological transition after 3 hrs; assay type: functional, organism-based; method in brief: as §1

CCCc1ccnc2c1C(=O)c1sc([N+](=O)[O-])cc1C2=O
Non-Toxic: Activity (Caenorhabditis elegans)
4 µg/mL: MIC80 (Aspergillus fumigatus)
> 100 µM: IC50 (CAPAN-1)
0.5 µg/mL: MIC80 (Candida albicans [9]) | MIC80 (Candida albicans [10]) | MIC80 (Candida parapsilosis)
active: Activity (Candida albicans [1]) Dose-dependent effect | Activity (Candida albicans [3]) | Activity (Candida albicans [4]) | Activity (Candida albicans [5]) | Activity (Candida albicans [7]) | Activity (Candida albicans [8]) | Activity (Candida albicans [11]) | Activity (Candida albicans [12]) | Activity (Candida albicans [13]) | Activity (Candida albicans [14]) | Activity (Candida albicans [15]) | Activity (Candida albicans [16]) | Activity (Candida albicans [17]) | Activity (Candida albicans [18]) | Activity (Candida albicans [19]) Dose-dependent effect | Activity (Candida albicans [20]) Dose-dependent effect
2 µg/mL: MIC80 (Nannizzia gypsea) | MIC80 (Trichophyton rubrum)
1 µg/mL: MIC80 (Candida albicans [2]) | MIC80 (Candida albicans [6]) | MIC80 (Cryptococcus neoformans)

CCc1ccnc2c1C(=O)c1sc([N+](=O)[O-])cc1C2=O
Non-Toxic: Activity (Caenorhabditis elegans)
0.5 µg/mL: MIC80 (Trichophyton rubrum) | MIC80 (Candida albicans [9])
active: Activity (Candida albicans [1]) Dose-dependent effect | Activity (Candida albicans [3]) | Activity (Candida albicans [4]) | Activity (Candida albicans [5]) | Activity (Candida albicans [7]) | Activity (Candida albicans [8]) | Activity (Candida albicans [11]) | Activity (Candida albicans [12]) | Activity (Candida albicans [13]) | Activity (Candida albicans [14]) | Activity (Candida albicans [15]) | Activity (Candida albicans [16]) | Activity (Candida albicans [17]) | Activity (Candida albicans [18]) | Activity (Candida albicans [19]) Dose-dependent effect | Activity (Candida albicans [20]) Dose-dependent effect
> 100 µM: IC50 (CAPAN-1)
0.25 µg/mL: MIC80 (Candida albicans [2]) | MIC80 (Candida albicans [6]) | MIC80 (Candida albicans [10])
4 µg/mL: MIC80 (Aspergillus fumigatus)
2 µg/mL: MIC80 (Nannizzia gypsea)
1 µg/mL: MIC80 (Cryptococcus neoformans) | MIC80 (Candida parapsilosis)
